Test [1] addresses T1, CYP199A4 (Rhodopseudomonas palustris, UniProt Q2IU02).
T1 sequence (Q2IU02 1-410): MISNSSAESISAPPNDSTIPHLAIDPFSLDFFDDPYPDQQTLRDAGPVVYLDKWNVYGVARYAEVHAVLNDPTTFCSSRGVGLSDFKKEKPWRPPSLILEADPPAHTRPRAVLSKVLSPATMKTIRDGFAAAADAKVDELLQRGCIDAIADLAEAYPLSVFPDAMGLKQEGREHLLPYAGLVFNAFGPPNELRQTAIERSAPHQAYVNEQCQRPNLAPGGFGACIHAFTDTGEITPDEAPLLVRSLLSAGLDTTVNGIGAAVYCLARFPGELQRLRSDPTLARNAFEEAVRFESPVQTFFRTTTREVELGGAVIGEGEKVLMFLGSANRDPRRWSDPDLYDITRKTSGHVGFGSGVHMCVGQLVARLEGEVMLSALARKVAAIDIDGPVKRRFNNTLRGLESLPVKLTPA
As to the kind of experiment: Dissociation constant determination by UV-vis binding titration. A digest of the protocol: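 UV-vis titration at 30 °C: enzyme diluted to 0.5–2.0 μM in 50 mM Tris, pH 7.4. Substrate was added from 1, 10 or 100 mM stocks in ethanol or DMSO. Soret peak-to-trough absorbance difference was recorded over 700–250 nm. Kd came from fitting ΔA against total substrate concentration to the tight-binding quadratic equation.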

Test [2] addresses T1, CYP199A4. Put plainly: Spin state determination by UV-vis spectroscopy. In kind it is binding. As to conditions: WT CYP199A4, 50 mM Tris, pH 7.4.
Test [3] concerns the target T1, CYP199A4. As to the kind of experiment: In vitro NADH turnover assay and metabolite analysis. In kind it is biochemical. Conditions: for PFR (product formation rate): WT CYP199A4 0.5 μM, 50 mM Tris, pH 7.4.
Test [4] has as its system F298V mutant of CYP199A4. Put plainly: In vitro NADH turnover assay and metabolite analysis, F298V mutant. The class given is biochemical, Rhodopseudomonas palustris. The essentials: (§1)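 Mutant was expressed and purified as for WT, with glycerol removed by gel filtration. NADH was added to ~320 μM, then substrate at 1 mM final. NADH oxidation was followed at A340 (ε 6.22 mM⁻¹cm⁻¹). Values are mean ± S.D., n ≥ 3.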

For test [5], the system named is F182L mutant of CYP199A4. As to the kind of experiment: Spin state determination by UV-vis spectroscopy, F182L variant. The class given is binding, Rhodopseudomonas palustris. The essentials: (§2)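 Mutant was produced and purified as for WT. UV-vis spectra of the substrate-treated enzyme were recorded at 30 °C. The percentage low-to-high-spin shift of the ferric heme was estimated to about ±5%.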

Test [6] has as its target T1, CYP199A4. Conditions: WT CYP199A4, cited from earlier work.
Test [7] deals with T1, CYP199A4. Conditions: WT CYP199A4; cited from earlier work.
The target of test [8] is T1, CYP199A4. As to conditions: WT CYP199A4, cited from earlier work. This is another data set of the same source.
Test [9] deals with F298V mutant of CYP199A4. As to the kind of experiment: Spin state determination by UV-vis spectroscopy, F298V mutant. The class given is binding, Rhodopseudomonas palustris. A digest of the protocol:
as §2

Test [10] concerns F182L mutant of CYP199A4. As to the kind of experiment: In vitro NADH turnover assay and metabolite analysis, F182L mutant. In kind it is biochemical, Rhodopseudomonas palustris. The essentials: as §1

Read-outs that look alike come from different tables or passages of the source.

The term Kd denotes the concentration at which binding is half-saturated.

Compound `COc1cccc(-c2ccc(C(=O)O)cc2)c1` [4‐(3′‐methoxyphenyl)BA, 4‐(3′‐methoxyphenyl)benzoic acid] showed a Kd on CYP199A4 [1] of 600 ± 100 nM. For the same compound, the “HS [%] (shift from low-spin to high-spin ferric heme)” value at CYP199A4 [2] and on CYP199A4 [2] (listed as 4‐(3′‐Methoxyphenyl)benzoic acid) was at least 95% throughout.
`COc1ccc(-c2ccc(C(=O)O)cc2)cc1` [4‐(4′‐methoxyphenyl)BA, 4‐(4′‐methoxyphenyl)benzoic acid]: on CYP199A4 [1], binding was characterised by a dissociation constant (Kd) of 100000 ± 10000 nM. The “Coupling (percentage of NADH utilised for formation of oxidation products)” value at CYP199A4 [3] (WT CYP199A4) is at most 1%. Besides, the “HS [%] (shift from low-spin to high-spin ferric heme)” value on CYP199A4 [2] is recorded as about 10%.
The compound `O=C(O)c1ccc(C(=O)c2ccccc2)cc1` [4‐benzoylBA, 4‐benzoylbenzoic acid] came in with a Kd on CYP199A4 [1] of 2300 ± 400 nM. Also, the results for the “HS [%] (shift from low-spin to high-spin ferric heme)” value on CYP199A4 [2] and on CYP199A4 [2] (listed as 4‐benzoylbenzoic acid) were “type II^[c]” and “type II”, respectively.
As to `O=C(O)c1ccc(Cc2ccccc2)cc1` [4‐benzylBA, 4‐benzylbenzoic acid], at CYP199A4 [1], the Kd worked out at 5200 ± 250 nM. Moreover, the “Coupling (percentage of NADH utilised for formation of oxidation products)” value at CYP199A4 [3] (WT CYP199A4) turned out to be 95±11%. Moreover, the “PFR (product formation rate)” value on CYP199A4 [3] is 522 ± 61 min⁻¹; at CYP199A4 [3] (listed as 4‐Benzylbenzoic acid), 522 min⁻¹. The “HS [%] (shift from low-spin to high-spin ferric heme)” value on CYP199A4 [2] was determined as 90%.
Take `O=C(O)c1ccc(C2CCCCC2)cc1` [4‐cyclohexylBA, 4‐cyclohexylbenzoic acid]: in the test on F298V mutant of CYP199A4 [4] (F298V mutant), the Coupling efficiency came out at 31±9% and the NADH oxidation rate was 162 ± 55 min⁻¹. In addition, the “Product selectivity: 4-(1-hydroxycyclohexyl)benzoic acid (benzylic hydroxylation)” value in the test on F298V mutant of CYP199A4 [4] (F298V variant) was found to be 34%. In the test on F182L mutant of CYP199A4 [5], this compound returned a High-spin species of 90%. In addition, the “Product selectivity: 4-(1-hydroxycyclohexyl)benzoic acid (benzylic hydroxylation)” value at CYP199A4 [3] (WT CYP199A4) was 24%. Also, the “HS [%]” value on CYP199A4 [6] is at least 95%. The equilibrium dissociation constant (Kd) on CYP199A4 [7] was 450 ± 50 nM. At CYP199A4 [8], the Coupling is 33±2%, the NADH oxidation rate is 169 ± 11 min⁻¹ and the “PFR (product formation rate)” value is 52 ± 6 min⁻¹. The High-spin species in the test with F298V mutant of CYP199A4 [9] was at least 85%.
Turning to `COc1ccc(C(=O)O)cc1` [4‐methoxyBA, 4‐methoxybenzoic acid], the “HS [%]” value on CYP199A4 [6] (ref 8c) is given as at least 95%. At CYP199A4 [8] (ref 8c), the Coupling is 91±10%, the NADH oxidation rate was 1340 ± 30 min⁻¹ and the “PFR (product formation rate)” value was 1220 ± 120 min⁻¹.
With `O=C(O)c1ccc(-c2ccccc2)cc1` [4‐phenylBA, 4‐phenylbenzoic acid], the results for the NADH oxidation rate in the test with F298V mutant of CYP199A4 [4] (F298V mutant), with F182L mutant of CYP199A4 [10] and on CYP199A4 [8] were 1030 ± 90 min⁻¹, 75 ± 0.3 min⁻¹ and 902 ± 34 min⁻¹, respectively. For the same compound, in the test on F298V mutant of CYP199A4 [4] (F298V mutant), the “Oxidation by the F298V mutant (in words)” value is given as “unable to oxidise”. Moreover, the results for the High-spin species with F182L mutant of CYP199A4 [5] and in the test on F298V mutant of CYP199A4 [9] were about 10% and at least 85%, respectively. For the same compound, the Coupling efficiency in the test with F182L mutant of CYP199A4 [10] is 30%. The “Proportion of 4-(3′-hydroxyphenyl)benzoic acid among metabolites” value with F182L mutant of CYP199A4 [10] (RT 16.2 min) is listed as 9%. Moreover, at CYP199A4 [6], the “HS [%]” value is on record as 90%. In addition, the dissociation constant (Kd) at CYP199A4 [7] was 1700 ± 100 nM.
As to `CC(C)(C)c1ccc(C(=O)O)cc1` [4‐tert‐butylBA, 4‐tert‐butylbenzoic acid], the “HS [%]” value at CYP199A4 [6] is on record as at least 95%. In addition, the dissociation constant (Kd) at CYP199A4 [7] was 39000 ± 2000 nM. For the same compound, on CYP199A4 [8], the Coupling is 100±13%, the NADH oxidation rate was 227 ± 4 min⁻¹ and the “PFR (product formation rate)” value is 227 ± 32 min⁻¹.

Values taken from PMC10092897 (Chemistry (Weinheim an Der Bergstrasse, Germany), 2022).
